Experimental findings from ChEMBL document CHEMBL1828507, “Novel diarylpyridinones, diarylpyridazinones and diarylphthalazinones as potential HIV-1 nonnucleoside reverse transcriptase inhibitors (NNRTIs)” (Bioorg Med Chem, 2011) are described below.

Series [1] has as its system Human immunodeficiency virus 1. The series is described as follows: Antiviral activity against wild type HIV1 BaL in human TZM-b1 cells after 48 hrs by luciferase assay. In kind it is functional, organism-based. The following applies: Human immunodeficiency virus 1, BaL, TZM-b1, 48 h. In a few lines: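 Infected with 200 TCID₅₀ HIV-1 BaL, then 48 h culture and luciferase readout. Inhibition relative to untreated controls; EC50 by nonlinear regression. Triplicate wells, at least two independent experiments.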

In series [2] the test system is Human immunodeficiency virus 1. Description: Ratio of EC50 for HIV1 VI829 expressing reverse transcriptase Y181C mutant infected in human TZM-b1 cells to EC50 for wild type HIV1 VI829 in human TZM-b1 cells. The series is classed as functional.
Series [3] deals with Human immunodeficiency virus 1. Description: Antiviral activity against HIV1 VI829 expressing reverse transcriptase Y181C mutant infected in human TZM-bl cells after 48 hrs by luciferase assay. In kind it is functional, organism-based. Particulars: Human immunodeficiency virus 1, VI829, TZM-bl.
Series [4] has as its system Human immunodeficiency virus 1. The series is described as follows: Antiviral activity against HIV1 BaL expressing reverse transcriptase V106A mutant infected in human TZM-bl cells after 48 hrs by luciferase assay. In kind it is functional, organism-based. The following applies: Human immunodeficiency virus 1, BaL.
The test system of series [5] is Human immunodeficiency virus 1. The series is described as follows: Antiviral activity against wild type HIV1 VI829 infected in human TZM-b1 cells after 48 hrs by luciferase assay. The series is classed as functional, organism-based. The following applies: Human immunodeficiency virus 1, VI829, TZM-b1, 48 h.
Series [6] concerns Human immunodeficiency virus 1. Description: Ratio of EC50 for HIV1 BaL expressing reverse transcriptase V106A mutant infected in human TZM-bl cells to EC50 for wild type HIV1 BaL in human TZM-bl cells. The series is classed as functional.
Series [7] can be described thus: Cytotoxicity against human TZM-b1 cells infected with wild type HIV1 BaL after 48 hrs using formazan dye by WST1 assay. The series is classed as cell-based. The following applies: TZM-bl cells infected with wild type HIV1 BaL. A digest of the protocol: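 WST-1 reagent added, and absorbance at 450 nm read after 90 min. Viability relative to untreated controls; CC50 by nonlinear regression. Three replicate wells, at least two independent experiments.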

Series [8] addresses Human immunodeficiency virus type 1 reverse transcriptase (Human immunodeficiency virus 1, UniProt Q72547). Description: Inhibition of wild type HIV1 reverse transcriptase.
The nature of series [9]: Selectivity index, ratio of CC50 for human TZM-bl cells to EC50 for wild type HIV1 BaL. The series is classed as toxicity, cell-based. The following applies: read-out: Ratio CC50/EC50. In a few lines:
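SI taken as CC50/EC50. CC50 from a 48 h WST-1 viability assay (A450) in TZM-bl cells. EC50 from a 48 h luciferase readout in TZM-bl cells infected with 200 TCID₅₀ HIV-1 BaL after a 30 min compound pre-incubation with DEAE dextran. Both values by nonlinear regression.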

The subject of series [10] is Human immunodeficiency virus 1. The series is described as follows: Ratio of TMC120 EC50 to compound EC50 for wild type HIV1 BaL infected in human TZM-b1 cells. In kind it is functional.

With `Cc1cc(Cl)cc(C)c1Oc1ccc(=O)n(Nc2cccc(C#N)c2)n1`, the EC50 (in general, the midpoint of the concentration-response curve) in series [1] is over 5 µM.
Still for that read-out and setting: the figure for `N#Cc1ccc(Nc2ccc(=O)n(Nc3ccc(C#N)cc3)c2)cc1` is over 10 µM; for `Cc1cc(C)c(Nc2ccc(=O)n(Nc3ccc(C(F)(F)F)cc3)n2)c(C)c1` it is over 10 µM.
For the compound `Cc1cc(C)c(Oc2ccc(=O)n(Nc3ccc(C#N)cc3)n2)c(C)c1`, the “Ratio EC50” value in [2] is listed as over 64; in series [6], 2. Besides, the EC50 in series [3] was over 10 µM; in series [4] it was 1.12 µM; in [5] it was 0.16 µM; in series [1], 0.69 µM. In series [7], it took 19.9 µM to reach half-maximal cytotoxicity (CC50 at 48 h). Moreover, half-maximal inhibition in series [8] (IC50) required 100 µM. Further, the selectivity ratio in series [9] came out at 29.
For the compound `N#Cc1ccc(Nn2cc(Nc3ccccc3)ccc2=O)cc1`, the EC50 in series [1] is over 10 µM.
Same read-out and setting: the figure for `Cc1cc(Cl)cc(C)c1Oc1nn(Nc2ccc(Cl)cc2)c(=O)c2ccccc12` is 10 µM.
Compound `Cc1cc(C#N)cc(C)c1Oc1ccc(=O)n(Nc2ccc(C#N)cc2)n1` registered an EC50 in series [1] of 1.75 µM. In addition, in [7], it took 24.7 µM to reach half-maximal cytotoxicity (CC50 at 48 h). Also, the selectivity ratio in series [9] turned out to be 14.
The corresponding values for `Cc1cc(Cl)cc(C)c1Oc1nn(Nc2ccc(C#N)cc2)c(=O)c2ccccc12` are 3.6 µM, 51.2 µM and 14.2.
Consider `Cc1cc(Cl)cc(C)c1Oc1ccc(=O)n(Nc2ccc(C#N)cc2)n1`, for which the “Ratio EC50” value is reported as over 20 in series [2] and 8 in [6]. The EC50 was over 10 µM in series [3], 4.55 µM in series [4], 0.5 µM in series [5] and 0.6 µM in [1]. In addition, in series [7], the midpoint of cytotoxicity, the CC50 at 48 h, lay at 14.1 µM. In addition, the selectivity ratio in series [9] is 23.
Regarding `Cc1cc(C)c(Nc2ccc(=O)n(Nc3cccc(C#N)c3)n2)c(C)c1`, the EC50 in [1] was over 10 µM. Further, in [7], half-maximal cytotoxicity (CC50 at 48 h) was put at 5.04 µM. In addition, the selectivity ratio in series [9] is under 1.
On to `Cc1cc(C)c(Nc2ccc(=O)n(Nc3ccc(C#N)cc3)n2)c(C)c1`, for which a half-maximal effect in [1] (EC50) was put at 1.37 µM. The CC50 (usually the concentration that lowers cell viability or growth by half) at 48 h in [7] is over 100 µM. In series [8], inhibition was half-maximal at 547 µM (IC50). In addition, the selectivity ratio in series [9] was over 69. For the same compound, the “Ratio EC50” value in series [10] was found to be 700.
In [1], `Cc1cc(C)c(Nc2ccc(=O)n(Nc3ccccc3)c2)c(C)c1` returned an EC50 of over 10 µM.
`Cc1cccc(C)c1Oc1ccc(=O)n(Nc2ccc(C#N)cc2)n1` yielded an EC50 in [1] of 7.63 µM. The compound also displayed a CC50 at 48 h in [7] of over 100 µM. Also, the selectivity ratio in series [9] is over 13.
`Cc1cc(C#N)cc(C)c1Oc1ccc(=O)n(Nc2cccc(C#N)c2)n1` yielded a half-maximal effective concentration (EC50) in series [1] of over 10 µM.
As for `Cc1cc(Br)cc(C)c1Oc1ccc(=O)n(Nc2ccc(Cl)cc2)n1`, the EC50 in [1] was found to be 3.19 µM. In series [7], this compound gave a CC50 at 48 h of 63.5 µM. Moreover, the selectivity ratio in series [9] was 20.
In series [1], `Cc1cc(C)c(Oc2ccc(=O)n(Nc3cccc(C#N)c3)n2)c(C)c1` registered an EC50 of over 10 µM.
As for `Cc1cc(Br)cc(C)c1Oc1ccc(=O)n(Nc2ccc(C#N)cc2)n1`, the “Ratio EC50” value is over 29 in [2] and 5 in [6]. The EC50 in [3] was over 10 µM; in series [4] it was 2.97 µM; in series [5], 0.34 µM; in [1], 0.64 µM. The same compound gave a CC50 at 48 h in series [7] of over 100 µM. Besides, the selectivity ratio in series [9] was over 193.
In series [1], `Cc1cc(C)c(Oc2ccc(=O)n(Nc3ccc(F)cc3)n2)c(C)c1` displayed an EC50 of 9.64 µM. The midpoint of cytotoxicity in series [7], the CC50 at 48 h, lay at 23.5 µM. Moreover, in series [9], the selectivity ratio was 2.4.
As to `Cc1cccc(C)c1Oc1ccc(=O)n(Nc2ccc(F)cc2)n1`, the EC50 in series [1] was over 10 µM.
Consider `Cc1cc(C)c(Nc2ccc(=O)n(Nc3ccc(C#N)cc3)c2)c(C)c1`, for which the EC50 in series [1] is over 10 µM. Further, the IC50 (commonly the concentration that gives 50% inhibition) in series [8] stood at 760 µM.
Regarding `Cc1cc(C)c(Nc2ccnc(Nc3ccc(C#N)cc3)n2)c(C)c1` [DAPIVIRINE], the figures for the “Ratio EC50” value in series [2] and in series [6] were 5.4 and 1.3, respectively. Besides, the concentration for a half-maximal effect (EC50) was 0.0108 µM in [3], 0.0025 µM in series [4], 0.002 µM in series [5] and 0.002 µM in series [1]. Also, in series [7], the midpoint of cytotoxicity, the CC50 at 48 h, lay at 2.88 µM. This compound also registered an IC50 in [8] of 2.5 µM. Also, in [9], the selectivity ratio is 1440.
Compound `O=c1ccc(Nc2ccccc2)cn1Nc1ccccc1` yielded a half-maximal effective concentration (EC50) in [1] of over 10 µM.
`Cc1cccc(C)c1Oc1ccc(=O)n(Nc2ccccc2)n1` had an EC50 in series [1] of over 10 µM.
`Cc1cc(C)c(Nc2ccc(=O)n(Nc3ccc(C(F)(F)F)cc3)c2)c(C)c1` returned an EC50 in series [1] of over 10 µM.
As to `Cc1cc(C)c(Oc2ccc(=O)n(Nc3ccc(Cl)cc3)n2)c(C)c1`, the EC50 in series [1] was 3.95 µM. The compound further returned a CC50 at 48 h in series [7] of 22.3 µM. In addition, the selectivity ratio in series [9] turned out to be 5.6.
In series [1], `Cc1cc(C)c(Nc2ccc(=O)n(Nc3cccc(C#N)c3)c2)c(C)c1` returned an EC50 of over 10 µM.
Take `Cc1cc(C)c(Oc2ccc(=O)n(Nc3ccc(C(F)(F)F)cc3)n2)c(C)c1`: a half-maximal response in [1] (EC50) required 10 µM. Also, half-maximal cytotoxicity in series [7] (CC50 at 48 h) was put at 21.2 µM. Further, the selectivity ratio in series [9] amounted to 2.1.
In the case of `Cc1cc(C)c(Oc2nn(Nc3ccc(C#N)cc3)c(=O)c3ccccc23)c(C)c1`, a half-maximal effect in [1] (EC50) was put at 1.39 µM. It took 60.4 µM to reach half-maximal cytotoxicity in series [7] (CC50 at 48 h). In [8], this compound gave an IC50 of 928 µM. Besides, the selectivity ratio in series [9] is 43.3.
In the case of `Cc1cccc(C)c1Oc1ccc(=O)n(Nc2cccc(C#N)c2)n1`, in series [1], the EC50 was over 10 µM.
